Measurements reported in ChEMBL document CHEMBL2169747, “Synthesis and biological properties of highly sequence-specific-alkylating N-methylpyrrole-N-methylimidazole polyamide conjugates” (J Med Chem, 2012).
Active and inactive are the calls of the source. The calls are words filed in the database; no cut-off is given here.

What was measured:
[1] = test system: A549; assay: Downregulation of ELP4 gene expression in human A549 cells at 100 nM after 12 hrs by microarray analysis relative to control; assay type: functional
How it was run: (§1)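 A549 cells, 4 × 10^5 per 60 mm dish, were exposed to conjugate for 12 h in medium with 0.1% DMSO; vehicle control was 0.1% DMSO. Whole human genome (~25 000 genes) expression was profiled by microarray and expression compared with the control.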

[2] = test system: PC-3; assay: Cytotoxicity against human PC3 cells assessed as cell growth inhibition after 48 hrs by microplate reader analysis; assay type: functional, cell-based; settings: PC-3, 48 h
How it was run: (§2)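 Medium was RPMI-1640 for EBC-1, A549 and DU145, and DMEM for PC-3, SK-N-SH and K562. Both media had 10% heat-inactivated FBS plus penicillin/streptomycin; cells were kept at 37 °C, 5% CO2. Cells were seeded at 5000/well and given compound from DMSO stock (final 0.1% DMSO) for 48 h. Viability was read by WST-8 colorimetry, absorbance at 450 and 600 nm, and IC50 determined.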

[3] = test system: A549; assay: Downregulation of RPS6KC1 gene expression in human A549 cells at 100 nM after 12 hrs by microarray analysis relative to control; assay type: functional
How it was run: (§3)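 A549 cells (RPMI-1640, 10% heat-inactivated FBS, penicillin/streptomycin, 37 °C, 5% CO2) seeded at 4 × 10^5 per 60 mm dish. Exposed 12 h to conjugate at 21, 26, 34 or 100 nM in medium with 0.1% DMSO, against 0.1% DMSO control. Whole-genome (~25 000 genes) expression profiled by microarray.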

[4] = test system: A549; assay: Upregulation of BTG2 gene expression in human A549 cells at 100 nM after 12 hrs by microarray analysis relative to control; assay type: functional; how it was run: as §3
[5] = test system: DU-145; assay: Cytotoxicity against human DU145 cells assessed as cell growth inhibition after 48 hrs by microplate reader analysis; assay type: functional, cell-based; settings: DU-145, 48 h; how it was run: as §2
[6] = test system: A549; assay: Downregulation of GULP1 gene expression in human A549 cells at 100 nM after 12 hrs by microarray analysis relative to control; assay type: functional; how it was run: as §1
[7] = Cytotoxicity against human EBC1 cells assessed as cell growth inhibition after 48 hrs by microplate reader analysis; assay type: functional, cell-based; settings: EBC-1, 48 h; how it was run: as §2
[8] = test system: A549; assay: Downregulation of NP_056993.2 gene expression in human A549 cells at 100 nM after 12 hrs by microarray analysis relative to control; assay type: functional; how it was run: as §1
[9] = test system: A549; assay: Upregulation of GADD45A gene expression in human A549 cells at 100 nM after 12 hrs by microarray analysis relative to control; assay type: functional
How it was run: (§4)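 4 ×10^5 A549 cells seeded per 60 mm dish and treated 12 h with conjugate (21, 26, 34 or 100 nM) in medium; control medium contained 0.1% DMSO, with conjugates added as 0.1% DMSO solutions. Whole human genome (~25 000 genes) expression profiled by microarray against the DMSO control. A549 culture: RPMI-1640 with 10% heat-inactivated FBS, penicillin/streptomycin, 37 °C, 5% CO2.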

[10] = test system: K562; assay: Cytotoxicity against human K562 cells assessed as cell growth inhibition after 48 hrs by microplate reader analysis; assay type: functional, cell-based; settings: K562, 48 h; how it was run: as §2
[11] = test system: A549; assay: Downregulation of EFA6R gene expression in human A549 cells at 100 nM after 12 hrs by microarray analysis relative to control; assay type: functional; how it was run: as §1
[12] = test system: A549; assay: Upregulation of U124 gene expression in human A549 cells at 100 nM after 12 hrs by microarray analysis relative to control; assay type: functional; how it was run: as §4
[13] = test system: A549; assay: Cytotoxicity against human A549 cells assessed as cell growth inhibition after 48 hrs by microplate reader analysis; assay type: functional, cell-based; settings: A549, 48 h; how it was run: as §2
[14] = test system: A549; assay: Downregulation of DYM gene expression in human A549 cells at 100 nM after 12 hrs by microarray analysis relative to control; assay type: functional; how it was run: as §1
[15] = test system: A549; assay: Upregulation of HES2 gene expression in human A549 cells at 100 nM after 12 hrs by microarray analysis relative to control; assay type: functional; how it was run: as §4
[16] = test system: A549; assay: Upregulation of RRAD gene expression in human A549 cells at 100 nM after 12 hrs by microarray analysis relative to control; assay type: functional; how it was run: as §4
[17] = test system: A549; assay: Downregulation of SEMA3A gene expression in human A549 cells at 100 nM after 12 hrs by microarray analysis relative to control; assay type: functional; how it was run: as §3
[18] = test system: SK-N-SH; assay: Cytotoxicity against human SK-N-SH cells assessed as cell growth inhibition after 48 hrs by microplate reader analysis; assay type: functional, cell-based; how it was run: as §2
[19] = test system: A549; assay: Upregulation of CDKN1A gene expression in human A549 cells at 100 nM after 12 hrs by microarray analysis relative to control; assay type: functional; how it was run: as §4
[20] = test system: A549; assay: Downregulation of NCOA1 gene expression in human A549 cells at 100 nM after 12 hrs by microarray analysis relative to control; assay type: functional; how it was run: as §1
[21] = test system: A549; assay: Downregulation of PTPRK gene expression in human A549 cells at 100 nM after 12 hrs by microarray analysis relative to control; assay type: functional; how it was run: as §3
[22] = test system: A549; assay: Downregulation of Q8TC78 gene expression in human A549 cells at 100 nM after 12 hrs by microarray analysis relative to control; assay type: functional; how it was run: as §3
[23] = test system: A549; assay: Downregulation of FAF1 gene expression in human A549 cells at 100 nM after 12 hrs by microarray analysis relative to control; assay type: functional; how it was run: as §1
[24] = test system: A549; assay: Upregulation of FDXR gene expression in human A549 cells at 100 nM after 12 hrs by microarray analysis relative to control; assay type: functional; how it was run: as §4
[25] = test system: A549; assay: Downregulation of TCF12 gene expression in human A549 cells at 100 nM after 12 hrs by microarray analysis relative to control; assay type: functional; how it was run: as §3
[26] = test system: A549; assay: Downregulation of XRCC4 gene expression in human A549 cells at 100 nM after 12 hrs by microarray analysis relative to control; assay type: functional; how it was run: as §3
[27] = test system: A549; assay: Upregulation of NPPC gene expression in human A549 cells at 100 nM after 12 hrs by microarray analysis relative to control; assay type: functional; how it was run: as §4
[28] = test system: A549; assay: Downregulation of NP_653244.1 gene expression in human A549 cells at 100 nM after 12 hrs by microarray analysis relative to control; assay type: functional; how it was run: as §3
[29] = test system: A549; assay: Downregulation of NP_112224.1 gene expression in human A549 cells at 100 nM after 12 hrs by microarray analysis relative to control; assay type: functional; how it was run: as §1
[30] = test system: A549; assay: Downregulation of PDE7B gene expression in human A549 cells at 100 nM after 12 hrs by microarray analysis relative to control; assay type: functional; how it was run: as §3
[31] = test system: A549; assay: Downregulation of SUPT3H gene expression in human A549 cells at 100 nM after 12 hrs by microarray analysis relative to control; assay type: functional; how it was run: as §3
[32] = test system: A549; assay: Downregulation of NP_060504.1 gene expression in human A549 cells at 100 nM after 12 hrs by microarray analysis relative to control; assay type: functional; how it was run: as §1
[33] = test system: A549; assay: Downregulation of UVRAG gene expression in human A549 cells at 100 nM after 12 hrs by microarray analysis relative to control; assay type: functional; how it was run: as §3
[34] = test system: Nucleic Acid; assay: Induction of 208-bp PCR fragment DNA cleavage at 10 to 200 nM after 12 h by PAGE analysis
[35] = test system: A549; assay: Downregulation of FUT8 gene expression in human A549 cells at 100 nM after 12 hrs by microarray analysis relative to control; assay type: functional; how it was run: as §1
[36] = test system: A549; assay: Upregulation of MDM2 gene expression in human A549 cells at 100 nM after 12 hrs by microarray analysis relative to control; assay type: functional; how it was run: as §4
[37] = test system: A549; assay: Upregulation of BBC3 gene expression in human A549 cells at 100 nM after 12 hrs by microarray analysis relative to control; assay type: functional; how it was run: as §3

With `CC(=O)Nc1cn(C)c(C(=O)Nc2cn(C)c(C(=O)Nc3cc(C(=O)NCCC(=O)Nc4cc(C(=O)NCCCC(=O)Nc5cn(C)c(C(=O)NCCC(=O)Nc6cc(C(=O)Nc7ccc8[nH]c(C(=O)N9CC(CCl)c%10c9cc(O)c9ccccc%109)cc8c7)n(C)c6)n5)n(C)c4)n(C)c3)n2)n1` (racemic) the “fold change (FC)” value [1] was 0.045, the IC50 [2] was 29.5 nM and the “fold change (FC)” value [3] was 0.038. The “fold change (FC)” value [4] was 13, the IC50 [5] was 11.2 nM and the “fold change (FC)” value [6] was 0.062. The IC50 [7] was 550 nM, the “fold change (FC)” value [8] was 0.076 and the “fold change (FC)” value [9] was 8.3. For the same compound, the IC50 [10] was 15.5 nM, the “fold change (FC)” value [11] was 0.058 and the “fold change (FC)” value [12] was 10.3. The IC50 [13] was 100 nM, the “fold change (FC)” value [14] was 0.08 and the “fold change (FC)” value [15] was 19.2. The “fold change (FC)” value [16] was 11.2, the “fold change (FC)” value [17] was 0.063 and the IC50 [18] was 129 nM. For the same compound, the “fold change (FC)” value [19] was 9, the “fold change (FC)” value [20] was 0.068 and the “fold change (FC)” value [21] was 0.026. For the same compound, the “fold change (FC)” value [22] was 0.056, the “fold change (FC)” value [23] was 0.071 and the “fold change (FC)” value [24] was 8.2. For the same compound, the “fold change (FC)” value [25] was 0.074, the “fold change (FC)” value [26] was 0.067 and the “fold change (FC)” value [27] was 10.5. For the same compound, the “fold change (FC)” value [28] was 0.061, the “fold change (FC)” value [29] was 0.058 and the “fold change (FC)” value [30] was 0.064. The “fold change (FC)” value [31] was 0.052, the “fold change (FC)” value [32] was 0.068 and the “fold change (FC)” value [33] was 0.066. The Activity [34] was “Active”, the “fold change (FC)” value [35] was 0.035 and the “fold change (FC)” value [36] was 15.6. For the same compound, the “fold change (FC)” value [37] was 10.7.
